DNMT1 block: DNMT1 (human) enzyme inhibition; P26358; DNMT1 molecular beacon, Hinp1I cleavage, fluorescence; inhibition (reported as % activation of signal), % at 10 µM; actives 0.83% (n = 360,000); AID 588458; in the data active means inhibition above about 50%
LMPTP block: LMPTP (human) inhibition; inhibition, % at 20 µM; actives 0.22% (n = 360,000); P24666; recombinant LMPTP-A, OMFP fluorogenic substrate, fluorescence intensity;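 active means compounds that cut the enzyme signal by at least half of the control window in the single-dose screen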
Target sequence (P24666 whole entry, looked up): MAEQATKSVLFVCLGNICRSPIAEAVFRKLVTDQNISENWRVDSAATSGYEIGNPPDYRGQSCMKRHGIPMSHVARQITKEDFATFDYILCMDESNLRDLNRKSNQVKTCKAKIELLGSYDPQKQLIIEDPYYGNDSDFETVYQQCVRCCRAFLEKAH
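Buffer or medium: Bis-Tris pH 6.0, DTT, detergent; Assay system: LMPTP-A enzyme; Quantity: 0.625 nM enzyme; Detection: endpoint fluorescence intensity; Times: 50 min dark incubation at room temperature; Controls: substrate-only low control, DMSO enzyme-plus-substrate high control; Doses: single 20 µM dose; Read-out: percent inhibition versus substrate-only and uninhibited controls; Reagent: 400 µM OMFP.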
Scp1 inh: blocks human Scp-1 phosphatase activity; Q9GZU7; actives 0.88% (n = 340,000); inhibition, % at 20 µM; Recombinant Scp1, phosphopeptide, malachite green phosphate absorbance;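 active means inhibition above about 50% at 20 µM, limit read from the data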
Target sequence (Q9GZU7 76-261 limits assumed): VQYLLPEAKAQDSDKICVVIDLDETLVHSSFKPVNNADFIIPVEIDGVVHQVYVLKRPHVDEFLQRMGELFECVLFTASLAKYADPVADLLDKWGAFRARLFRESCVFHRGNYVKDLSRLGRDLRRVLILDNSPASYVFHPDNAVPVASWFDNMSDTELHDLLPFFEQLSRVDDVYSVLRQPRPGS
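Times: enzyme reaction 45 min at room temperature, colour 5 min, stabilisation 30 min. Material: SCP-1 catalytic fragment, aa 76-261. Medium: Acidic Tris acetate buffer with magnesium and detergent. Signal: colorimetric free-phosphate detection, absorbance 630 nm. Read-out basis: % inhibition of SCP-1 phosphate liberation. Reagent: Phosphorylated 17-residue peptide substrate.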
STEP inh: inhibitors of human striatal-enriched phosphatase STEP. P54829. recombinant STEP, OMFP fluorogenic substrate, fluorescence. inhibition, % at 20 µM. actives 0.25% (n = 360,000);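 active means inhibition at 20 µM, scaled per plate between control wells, above about 37%, limit read from the data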
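System: STEP (striatal-enriched tyrosine phosphatase) enzyme, cell-free; medium: Bis-Tris pH 6.0 buffer with DTT, detergent; dosing: 20 µM, 1% DMSO; times: reaction 20 min, ambient temperature; detection: fluorescence, 480/540 nm; read-out basis: normalized % inhibition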
Rpn11 inh: inhibitors of human proteasome Rpn11 | O00487 | human 26S proteasome, Ub4-pepOG fluorescence polarization; 20S core pre-blocked with epoxomicin | inhibition, % at 20 µM | actives 0.59% (n = 360,000) | AID 588493;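 active means inhibition at 20 µM, scaled to each plate's controls, above about 33%, limit read from the data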
Target sequence (O00487 whole entry, looked up): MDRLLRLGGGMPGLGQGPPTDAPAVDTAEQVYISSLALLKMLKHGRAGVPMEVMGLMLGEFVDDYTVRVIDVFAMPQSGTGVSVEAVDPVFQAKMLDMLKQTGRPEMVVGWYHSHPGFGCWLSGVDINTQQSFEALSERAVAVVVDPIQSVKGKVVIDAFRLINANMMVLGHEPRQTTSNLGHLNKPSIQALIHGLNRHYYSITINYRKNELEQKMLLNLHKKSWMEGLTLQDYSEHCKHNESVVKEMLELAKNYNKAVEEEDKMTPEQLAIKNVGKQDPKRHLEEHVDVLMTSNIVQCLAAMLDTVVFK
DNMT1 inh conf: confirmation of human DNMT1 inhibitors | actives 8% (n = 2,300) | AID 602385 | inhibition, % at 10 µM | shares compounds with DNMT1 block | DNMT1 molecular beacon HinP1I cleavage, fluorescence;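 active means average inhibition of at least 30% in the single-concentration confirmation test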
DNMT1 interf: shows spectral interference in the DNMT1 beacon assay; shares compounds with DNMT1 block; activation (fluorescence interference), % at 10 µM; DNMT1 molecular beacon spectral interference counterscreen, fluorescence 485/520; actives 1% (n = 2,300); AID 602387;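 active means activation of at least 30% at 10 µM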;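 further: DNMT1 catalytic domain with a HinP1I cleavage step and a FAM/dabcyl DNA beacon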
Of the large screens only hits and unclear results are named; the others gave an inactive call (follow-up assays come after a bar, where shown); ! = repeats disagree. This is a sample that favours compounds with a hit; in the whole collection about 2% have one here.

C[C@H]1CN([C@@H](C)CO)C(=O)c2cc(C#CC3(O)CCCC3)cnc2O[C@H]1CN(C)C(=O)C1CC1	none (no result: Scp1 inh)
O=C(N/N=C/c1cc(Br)c(Br)o1)c1cccnc1	DNMT1 block 62 | DNMT1 inh conf inactive | DNMT1 interf inactive
CC(C)/C=C/C(=O)N1CCC(N2CCC(C(=O)NCC3CCCO3)CC2)CC1 (stereo unspecified)	DNMT1 block 50 (no result: Scp1 inh) | DNMT1 inh conf inactive | DNMT1 interf inactive
CN(C)C(=O)c1c([N+](=O)[O-])ncn1C	none
CC1Sc2ccc(S(=O)(=O)N3CCC(C(=O)NCc4ccccc4)CC3)cc2NC1=O (stereo unspecified)	none
O=C(c1ccccn1)N1CCCC(N2CCN(c3ccccc3)CC2)C1 (stereo unspecified)	none
CC(C)C[C@@H]1NC(=O)[C@H](Cc2ccccc2)N(C)C(=O)[C@H](C)NC(=O)c2ccccc2NC(=O)[C@H](Cc2ccc(O)cc2)N(C)C1=O	DNMT1 block 79 | DNMT1 inh conf inactive | DNMT1 interf inactive
N#Cc1ccccc1S(=O)(=O)NC(=O)[C@H]1O[C@@H](n2cnc3c(N)ncnc32)[C@H](O)[C@@H]1O	DNMT1 block 84 (no result: Scp1 inh) | DNMT1 inh conf inactive | DNMT1 interf inactive
O=C(COC(=O)c1ccccc1Cl)NCc1ccco1	DNMT1 block 85 | DNMT1 inh conf inactive | DNMT1 interf inactive
O=S(=O)(c1ccccc1)C(Br)S(=O)(=O)c1ccccc1	none (no result: Scp1 inh)
Cc1ccc(C(=O)Nc2cccc(C(F)(F)F)c2)cc1NC(=O)c1cnnc2ccccc12	DNMT1 block 55! | DNMT1 inh conf inactive | DNMT1 interf inactive
O=C(COc1cccnc1[N+](=O)[O-])Nc1cccc(S(=O)(=O)N2CCCCC2)c1	none
O=C(CCN1CCc2ccccc21)c1ccc2c(c1)OCCO2	DNMT1 block 54 | DNMT1 inh conf inactive | DNMT1 interf inactive
O=C(Nc1ccc(N2CCN(c3ccc(C(F)(F)F)cn3)CC2)nc1)c1cccs1	DNMT1 block 52 | DNMT1 inh conf inactive | DNMT1 interf inactive
CCCCCn1c(=NC(C)=O)c(C#N)cc2c(=O)n3ccccc3nc21	DNMT1 block 78 | DNMT1 inh conf inactive | DNMT1 interf inactive
Nc1cccn2c(-c3ccc(Cl)cc3)cnc12	none
NC1=NC(=O)C(=Cc2ccccc2)S1	none
Cc1ccc(-c2nc3ccccc3o2)cc1NC(=S)NC(=O)c1cccs1	DNMT1 block 55 | DNMT1 inh conf inactive | DNMT1 interf inactive
O=C(NCc1ccco1)c1ccc2sc([C@@H]3O[C@H](CO)[C@@H](O)[C@H]3O)nc2c1	none (no result: Scp1 inh)
O=c1oc2c(O)cccc2cc1-c1nc2ccccc2[nH]1	DNMT1 block 63, LMPTP block 66 | DNMT1 inh conf inactive | DNMT1 interf inactive
Fc1ccccc1COc1ccc(-c2nnn(Cc3ccccc3F)n2)cc1	none
COc1ccc(-c2csc3nc(-c4ccc(C)cc4)oc(=O)c23)cc1OC	DNMT1 block 85 | DNMT1 inh conf inactive | DNMT1 interf inactive
CC(C)CN(C(=O)COC(=O)c1cc2c(s1)CCC2)C1CCS(=O)(=O)C1 (stereo unspecified)	DNMT1 block 96, Scp1 inh 89 | DNMT1 inh conf inactive | DNMT1 interf inactive
C=CCSC1=N/C(=C\C=C\c2ccco2)C(=O)S1	DNMT1 block 97, Scp1 inh 53 | DNMT1 inh conf inactive | DNMT1 interf inactive
CNc1ccc(Br)cc(C(=O)/C=C/c2ccc(OC)cc2)c1=O	none
O=C(Nc1c(Cl)cc2c(c1Cl)Cc1cc([N+](=O)[O-])ccc1-2)C(Cl)Cl	none
COc1ccccc1N1CCN(S(=O)(=O)c2ccc3c(c2)NC(=O)C(C)S3)CC1 (stereo unspecified)	none
NC1=NC(=O)/C(=C\c2ccco2)S1	DNMT1 block 74, Scp1 inh 63 | DNMT1 inh conf inactive | DNMT1 interf inactive
CCOC(=O)C(C)On1c(-c2ccccc2)nc2ccc([N+](=O)[O-])cc21 (stereo unspecified)	none
C=C(C)C(=O)Nc1ccc(OC(F)(F)C(F)F)c(NC(=O)C(=C)C)c1	DNMT1 block 56 | DNMT1 inh conf inactive | DNMT1 interf inactive
CCOc1ccc(NC(=O)c2ccc(N)cc2)cc1	none
O=C(N/N=C\c1ccc(Br)o1)C1COc2ccccc2O1 (stereo unspecified)	DNMT1 block 51 | DNMT1 inh conf inactive | DNMT1 interf inactive
CCC1S/C(=N/S(=O)(=O)c2ccc(N)cc2)NC1=O (stereo unspecified)	DNMT1 block 66 | DNMT1 inh conf inactive | DNMT1 interf inactive
CCCc1c(C(=O)N/N=C(\C)c2ccccn2)nnn1-c1nonc1N	none (no result: Scp1 inh)
COc1ccc2c(Cl)c(C(=O)N/N=C/c3ccc4c(c3)OCO4)sc2c1	DNMT1 block 62 | DNMT1 inh conf inactive | DNMT1 interf inactive
CCOc1cccc2cc(-c3cn4cc(C)ccc4n3)c(=O)oc12	DNMT1 block 70 | DNMT1 inh conf inactive | DNMT1 interf inactive
CN(C)c1ccc(/C=N/NC(=O)c2cc(-c3ccc4c(c3)OCO4)n[nH]2)cc1	none (not shown: Rpn11 inh)
CCOc1ccc(/C=C/C(=O)c2ccccc2)cc1	none
COc1ccc(NC(=O)C2Cc3c(-c4ccco4)ccnc3O2)cc1OC (stereo unspecified)	DNMT1 block 90 (no result: Scp1 inh) | DNMT1 inh conf inactive | DNMT1 interf inactive
O=C(CC1C(=O)NCCN1Cc1cccc(F)c1F)NCCCC1CCCC1 (stereo unspecified)	none
O=C(O)c1cc(-c2ccc(/C=C3\NC(=O)N(c4ccc(Cl)cc4)C3=O)o2)ccc1Cl	DNMT1 block 99, Scp1 inh 74 | DNMT1 inh conf inactive | DNMT1 interf inactive
Cc1ccc(C(=O)Nc2cccc(C(F)(F)F)c2)cc1NC(=O)c1[nH]cnc1C(N)=O	DNMT1 block 56 | DNMT1 inh conf inactive | DNMT1 interf inactive
O=C(CCc1nc2ccccc2c(=O)[nH]1)Nc1nnc(SCc2ccccc2)s1	DNMT1 block 67 | DNMT1 inh conf inactive | DNMT1 interf inactive
O=C(CNC(=O)c1ccc(Br)cc1)N=Nc1c(O)[nH]c2ccc([N+](=O)[O-])cc12	none
Cc1nn(Cc2ccc(Cl)cc2)c(C)c1NC(=O)CSc1nc2c(c(C(F)(F)F)n1)CCc1ccccc1-2	DNMT1 block 51 | DNMT1 inh conf inactive | DNMT1 interf inactive
CCOC(=O)C1CC2=C(CC(C)(C)CC2=O)N(CCOC)C1=O (stereo unspecified)	none
O=C(NCCC(F)(F)F)C1Cc2c(-c3ccc(Cl)cc3)ccnc2O1 (stereo unspecified)	none (no result: Scp1 inh)
C#CCN(C[C@@H]1[C@@H](OC(=O)NCc2ccc(OC)c(OC)c2)[C@@H](OC(=O)NCc2ccc(OC)c(OC)c2)CN(C(=O)OC(C)C)N1C(=O)OC(C)C)S(=O)(=O)c1ccc(C)cc1	none (no result: Scp1 inh)
CC1(C)C(=O)N(CCN2CCC(C(=O)c3ccc(F)cc3)CC2)c2ccccc21	none

Compound activity (PubChem)
